Laboratory results reported in ChEMBL document CHEMBL5724801, “EUbOPEN Chemogenomics Library - Multiplex” (2024).
“And” between values parts separate entries of the source, which are not always exact repeats. Equal entries are not always repeated.

Experiments:
Fibroblast = assay: Multiplex assay against human fibroblast; format: toxicity, cell-based
How it was run: (§1)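 Live cells carried four stains from seeding: Hoechst33342, BioTracker Green Microtubule Cytoskeleton Dye, MitoTracker Red and Annexin V Alexa Fluor 680. They were imaged on a CQ1 microscope at 37°C and 5% CO2 after compound addition. Using CellPathfinder machine-learning gating, cells were split into Hoechst high-intensity objects or normal cells, normal cells into healthy, pyknosed or fragmented nuclei, and pyknosed cells into mitotic or apoptotic; tubulin, mitochondrial-mass and membrane-permeability phenotypes are per cents of healthy-nucleus cells.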

HEK-293T = assay: Multiplex assay against HEK293T; format: toxicity, cell-based; settings: human; how it was run: as §1
[1] = 24 h, 10 µM, compound concentration 10 uM
[2] = 48 h, 1 µM, compound concentration 1 uM
[3] = 48 h, 10 µM, compound concentration 10 uM
[4] = 12 h, 1 µM, compound concentration 1 uM
[5] = 12 h, 10 µM, compound concentration 10 uM
[6] = 24 h, 1 µM, compound concentration 1 uM

CN1CCN(c2cc(-c3ccccc3)nc(N)n2)CC1
Population Apoptotic (%) (Fibroblast; [1]): 41% and 29%
Population Fragmented Nuclei (%) (Fibroblast; [1]): 12% and 33%
Population Healthy Nuclei (%) (Fibroblast; [1]): 70% and 43%
Population Hoechst High Intensity Objects (%) (Fibroblast; [1]): 2%
Population Membrane Permeable-Phenotype (%) (Fibroblast; [1]): 1% and 4%
Population Mitochondria Different-Phenotype (%) (Fibroblast; [1]): 6%
Population Mitotic Cells (%) (Fibroblast; [1]): 58% and 70%
Population Normal (%) (Fibroblast; [1]): 97%
Population Pyknosed Nuclei (%) (Fibroblast; [1]): 17% and 23%
Population Tubulin-Different-Phenotype (%) (Fibroblast; [1]): 41% and 64%
Total Cell Count (Fibroblast; [1]): 213 and 107
Population Apoptotic (%) (Fibroblast; [2]): 70% and 50%
Population Fragmented Nuclei (%) (Fibroblast; [2]): 22% and 36%
Population Healthy Nuclei (%) (Fibroblast; [2]): 62% and 49%
Population Hoechst High Intensity Objects (%) (Fibroblast; [2]): 2% and 3%
Population Membrane Permeable-Phenotype (%) (Fibroblast; [2]): 0% and 2%
Population Mitochondria Different-Phenotype (%) (Fibroblast; [2]): 2% and 6%
Population Mitotic Cells (%) (Fibroblast; [2]): 30% and 50%
Population Normal (%) (Fibroblast; [2]): 97% and 96%
Population Pyknosed Nuclei (%) (Fibroblast; [2]): 15% and 14%
Population Tubulin-Different-Phenotype (%) (Fibroblast; [2]): 20% and 54%
Total Cell Count (Fibroblast; [2]): 137 and 101
Population Apoptotic (%) (Fibroblast; [3]): 40% and 66%
Population Fragmented Nuclei (%) (Fibroblast; [3]): 26% and 50%
Population Healthy Nuclei (%) (Fibroblast; [3]): 58% and 39%
Population Hoechst High Intensity Objects (%) (Fibroblast; [3]): 3%
Population Membrane Permeable-Phenotype (%) (Fibroblast; [3]): 0% and 9%
Population Mitochondria Different-Phenotype (%) (Fibroblast; [3]): 0% and 9%
Population Mitotic Cells (%) (Fibroblast; [3]): 59% and 33%
Population Normal (%) (Fibroblast; [3]): 96%
Population Pyknosed Nuclei (%) (Fibroblast; [3]): 14% and 10%
Population Tubulin-Different-Phenotype (%) (Fibroblast; [3]): 31% and 60%
Total Cell Count (Fibroblast; [3]): 227 and 114
Population Apoptotic (%) (HEK-293T; [4]): 40% and 34%
Population Fragmented Nuclei (%) (HEK-293T; [4]): 8% and 5%
Population Healthy Nuclei (%) (HEK-293T; [4]): 79% and 84%
Population Hoechst High Intensity Objects (%) (HEK-293T; [4]): 6%
Population Membrane Permeable-Phenotype (%) (HEK-293T; [4]): 0%
Population Mitochondria Different-Phenotype (%) (HEK-293T; [4]): 35% and 48%
Population Mitotic Cells (%) (HEK-293T; [4]): 60% and 65%
Population Normal (%) (HEK-293T; [4]): 93%
Population Pyknosed Nuclei (%) (HEK-293T; [4]): 11% and 10%
Population Tubulin-Different-Phenotype (%) (HEK-293T; [4]): 21% and 16%
Total Cell Count (HEK-293T; [4]): 383 and 354
Population Apoptotic (%) (HEK-293T; [5]): 23% and 36%
Population Fragmented Nuclei (%) (HEK-293T; [5]): 7% and 6%
Population Healthy Nuclei (%) (HEK-293T; [5]): 82% and 81%
Population Hoechst High Intensity Objects (%) (HEK-293T; [5]): 7% and 10%
Population Membrane Permeable-Phenotype (%) (HEK-293T; [5]): 0%
Population Mitochondria Different-Phenotype (%) (HEK-293T; [5]): 46% and 63%
Population Mitotic Cells (%) (HEK-293T; [5]): 76% and 63%
Population Normal (%) (HEK-293T; [5]): 92% and 89%
Population Pyknosed Nuclei (%) (HEK-293T; [5]): 9% and 12%
Population Tubulin-Different-Phenotype (%) (HEK-293T; [5]): 30% and 20%
Total Cell Count (HEK-293T; [5]): 416 and 296
Population Apoptotic (%) (HEK-293T; [6]): 20% and 36%
Population Fragmented Nuclei (%) (HEK-293T; [6]): 9%
Population Healthy Nuclei (%) (HEK-293T; [6]): 79% and 82%
Population Hoechst High Intensity Objects (%) (HEK-293T; [6]): 4%
Population Membrane Permeable-Phenotype (%) (HEK-293T; [6]): 1%
Population Mitochondria Different-Phenotype (%) (HEK-293T; [6]): 16% and 24%
Population Mitotic Cells (%) (HEK-293T; [6]): 79% and 63%
Population Normal (%) (HEK-293T; [6]): 95%
Population Pyknosed Nuclei (%) (HEK-293T; [6]): 11% and 8%
Population Tubulin-Different-Phenotype (%) (HEK-293T; [6]): 12% and 8%
Total Cell Count (HEK-293T; [6]): 488 and 480
Population Apoptotic (%) (HEK-293T; [1]): 44% and 34%
Population Fragmented Nuclei (%) (HEK-293T; [1]): 13% and 9%
Population Healthy Nuclei (%) (HEK-293T; [1]): 75% and 79%
Population Hoechst High Intensity Objects (%) (HEK-293T; [1]): 6% and 9%
Population Membrane Permeable-Phenotype (%) (HEK-293T; [1]): 0%
Population Mitochondria Different-Phenotype (%) (HEK-293T; [1]): 32% and 50%
Population Mitotic Cells (%) (HEK-293T; [1]): 55% and 65%
Population Normal (%) (HEK-293T; [1]): 93% and 90%
Population Pyknosed Nuclei (%) (HEK-293T; [1]): 11%
Population Tubulin-Different-Phenotype (%) (HEK-293T; [1]): 19% and 17%
Total Cell Count (HEK-293T; [1]): 577 and 378
Population Apoptotic (%) (HEK-293T; [2]): 23% and 14%
Population Fragmented Nuclei (%) (HEK-293T; [2]): 13%
Population Healthy Nuclei (%) (HEK-293T; [2]): 78% and 80%
Population Hoechst High Intensity Objects (%) (HEK-293T; [2]): 1% and 2%
Population Membrane Permeable-Phenotype (%) (HEK-293T; [2]): 1% and 0%
Population Mitochondria Different-Phenotype (%) (HEK-293T; [2]): 12% and 14%
Population Mitotic Cells (%) (HEK-293T; [2]): 76% and 85%
Population Normal (%) (HEK-293T; [2]): 98% and 97%
Population Pyknosed Nuclei (%) (HEK-293T; [2]): 7% and 6%
Population Tubulin-Different-Phenotype (%) (HEK-293T; [2]): 12% and 9%
Total Cell Count (HEK-293T; [2]): 745 and 804
Population Apoptotic (%) (HEK-293T; [3]): 16% and 27%
Population Fragmented Nuclei (%) (HEK-293T; [3]): 17% and 13%
Population Healthy Nuclei (%) (HEK-293T; [3]): 75% and 81%
Population Hoechst High Intensity Objects (%) (HEK-293T; [3]): 3%
Population Membrane Permeable-Phenotype (%) (HEK-293T; [3]): 0% and 1%
Population Mitochondria Different-Phenotype (%) (HEK-293T; [3]): 25% and 24%
Population Mitotic Cells (%) (HEK-293T; [3]): 83% and 72%
Population Normal (%) (HEK-293T; [3]): 96%
Population Pyknosed Nuclei (%) (HEK-293T; [3]): 6% and 4%
Population Tubulin-Different-Phenotype (%) (HEK-293T; [3]): 14% and 11%
Total Cell Count (HEK-293T; [3]): 861 and 645
